Screening data deposited in PubChem by several laboratories.
NR2E3 ag-1: inhibitors of NR2E3-RetCOR corepressor binding, primary screen, NR2E3 agonist project, biochemical, TR-FRET, GST-NR2E3, biotin-RetCOR; Photoreceptor-specific nuclear receptor (Homo sapiens), Q9Y5X4; 1536-well; inhibition of corepressor binding, % at 4.78 µM; 0.12% of 320,000 active; AID 2300, 2010;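 active = percent inhibition above the cutoff of mean plus 3 SD of all tested compounds, set per screening campaign, cut at about 20% in these data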;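 note: 0% = DMSO wells and 100% = biotin wells as full block of FRET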
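System: GST-NR2E3 and biotin-RetCOR proteins; probe or stimulus: 7 nM biotin-RetCOR; doses: compound at 4.8 µM, single dose; schedule: Compound–protein incubation for 5 h at 4 °C; detection: time-resolved FRET; read-out: percent inhibition; controls: biotin wells as high control, 0.6% DMSO wells as low control; format: 1536-well plates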
SKN-1 inh: suppressors of acrylamide-induced Pgst-4::GFP reporter in worms, primary screen, SKN-1 inhibitor project, whole organism, uHTS, GFP/RFP fluorescence ratio, strain VP596. C. elegans VP596 Pgst-4::GFP/RFP ratio, 24 h. inhibition, % at 21.8 µM. 0.49% of 360,000 active. AID 624304, 2012;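 active = interference check ratio from 0.5 to 1.5 plus GFP to RFP signal ratio inhibition reaching or exceeding a fixed threshold, cut at about 30% in these data, passing the limit was not always enough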
PG9 binder: binders of HIV-1 gp120 antibody PG9, primary screen, biochemical, TR-FRET | HIV-1 gp120 / PG9 antibody interaction | TR-FRET gp120-PG9 antibody binding | inhibition, % at 6.7 µM | 0.43% of 360,000 active | AID 624416, 2012; in the data active = inhibition above about 8.5%
MT1-MMP act inh: blockers of MT1-MMP proenzyme processing, primary screen, HT1080 RFP-PRO-GFP cells, GFP/RFP fluorescence. GFP/RFP ratio fluorescence, overnight; percent of plate control window, DMSO zero. GFP/RFP ratio change, % at 20 µM. 0.061% of 360,000 active. AID 651647, 2012;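 active = GFP/RFP ratio change of at least 30% with cell ATP level not reduced by more than half and red fluorescence within 50% of control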
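system = RFP-PRO-GFP reporter HT1080 cells | dosing = 20 µM single dose, 1% DMSO | timing = overnight cell settling, then overnight compound exposure, 37 °C, 5% CO2 | read-out basis = GFP/RFP fluorescence ratio | controls = DMSO and RFP-L50D-GFP cell wells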
NR2E3 ag-2: NR2E3 agonists in two-hybrid cells, primary screen, cell-based, luminescence, CHO-S, Gal4-NCOR/VP16-NR2E3; Photoreceptor-specific nuclear receptor (Homo sapiens), Q9Y5X4; luciferase; inhibition of corepressor binding, % at 3.98 µM; 0.35% of 360,000 active;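 active = inhibition above the mean of all tested compounds plus 3 SD, cut at about 70% in these data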;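 note: 0% = DMSO with NR2E3 transfected cells and 100% = cells lacking NR2E3 construct; higher means lower luciferase signal from less NR2E3 corepressor binding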
Rev-erbA mod: modulators of Rev-erb alpha DNA binding, primary screen, biochemical, FITC-DNA, fluorescence polarization, uHTS | Nuclear receptor subfamily 1 group D member 1 (Homo sapiens), P20393 | Rev-erbα–FITC-DNA binding, 90 min | 0.79% of 370,000 active | activity, % at 10 µM | AID 1259318, 2017;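 active = activity above about 14%, limit read from the data; passing the limit was not always enough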;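 note: 0% = DMSO wells with 35 nM protein and 100% = DMSO wells with 750 nM protein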
Target sequence (P20393 whole entry, looked up): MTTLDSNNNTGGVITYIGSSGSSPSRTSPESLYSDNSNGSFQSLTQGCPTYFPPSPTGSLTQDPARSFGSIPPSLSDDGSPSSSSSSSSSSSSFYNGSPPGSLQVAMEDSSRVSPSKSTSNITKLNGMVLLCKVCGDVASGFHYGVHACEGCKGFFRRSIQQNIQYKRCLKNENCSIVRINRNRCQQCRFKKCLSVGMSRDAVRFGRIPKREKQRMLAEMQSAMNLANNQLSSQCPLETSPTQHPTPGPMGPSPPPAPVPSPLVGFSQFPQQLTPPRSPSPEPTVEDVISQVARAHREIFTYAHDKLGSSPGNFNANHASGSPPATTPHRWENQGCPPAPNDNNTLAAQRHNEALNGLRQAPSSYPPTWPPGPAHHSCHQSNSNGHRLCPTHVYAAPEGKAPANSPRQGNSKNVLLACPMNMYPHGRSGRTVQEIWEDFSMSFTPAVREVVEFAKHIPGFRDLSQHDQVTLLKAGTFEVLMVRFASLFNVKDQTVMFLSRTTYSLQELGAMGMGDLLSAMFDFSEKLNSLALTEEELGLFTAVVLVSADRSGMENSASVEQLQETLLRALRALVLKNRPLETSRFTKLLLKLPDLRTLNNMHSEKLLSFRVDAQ
NR1D1 mod conf: modulators of Rev-erb alpha DNA binding, confirmation, biochemical, FITC-DNA, fluorescence polarization, single point | 90 min | shares compounds with Rev-erbA mod | activation, % at 25 µM | 61% of 3,000 active;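 active = activation at or above a set limit, or at least 3 SD above the negative control mean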;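 note: 0% = 35 nM protein with DMSO and 100% = 750 nM protein high control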
RORg DNA counter: modulation of RORgamma DNA binding, dose response, counter-screen for Rev-erb alpha modulator project, biochemical, fluorescence polarization, FITC-DNA | purified RORgamma protein-FITC-DNA binding | shares compounds with Rev-erbA mod | IC50, µM | 8% of 910 active;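 active = Compounds whose fitted half-maximal concentration for disrupting protein-DNA binding is below 10 micromolar; the record names Rev-erb in its text, so the target is in doubt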
* marks the source's active call; other numbers are inactive results; . = no result given. In the library only some 1.9% were active in any assay of this set; here they are far more common.

SMILES	NR2E3 ag-1	SKN-1 inh	PG9 binder	MT1-MMP act inh	NR2E3 ag-2	Rev-erbA mod	NR1D1 mod conf	others
Cc1cccc(/C=C(\c2nc3ccccc3[nH]2)S(=O)(=O)c2ccccc2)c1	.	10	-1	-20	43	-1	.
O=S(=O)(c1sccc1Br)n1c(CN2CCOCC2)nc2ccccc21	.	.	.	.	.	1	.
CCN(c1ccccc1C)S(=O)(=O)c1cc2c3c(c1)CCC(=O)N3CCC2	2	3	-2	-2	-19	28*	41*	RORg DNA counter=>40
Cc1cc(C)c2nc(SCC(=O)N3CCCCC3)c(C#N)cc2c1	.	1	-1	2	-14	27*	23*
C[C@@H]1C=CCCO[C@]12C(=O)N(Cc1ccc(F)cc1)c1cccc(Br)c12	.	.	-2	.	.	0	.
CCOC(=O)c1c(C)nc2c(c1-c1ccc(OC)c(OC)c1)C(=O)c1ccccc1-2	-3	12	2	-8	5	53*	47*
N#Cc1ccc(CSc2nc3sc4c(c3c(=O)n2-c2ccc(Br)cc2)CCCC4)cc1	.	.	.	.	.	23*	9
COc1ccc2c(/C=C/c3cc[n+](C)cc3)c[nH]c2c1	-7	9	-27	-111	-13	46*	31*	RORg DNA counter=>40
OC(c1ccccc1)c1nc(-c2ccc(F)c(Cl)c2)cs1 (stereo unspecified)	.	17	0	3	-29	16*	-1
O=C(O)c1ccccc1-c1ccccc1C(=O)Nc1ccc2c(c1)C(=O)c1ccccc1-2	.	16	-2	-5	-44	0	.
C[C@H](O)[C@@H]1C(=O)N2CCc3c([nH]c4cccc(-c5ccccc5)c34)[C@@H]2C[C@@H]1N(C)C(=O)NC1CCCCC1	.	.	0	.	.	1	.
C#C[C@]1(O)CCC2C3CCC4=C(CCC(=O)C4)C3CC[C@@]21C (stereo partly specified)	.	.	.	.	.	1	.
O=C(Nc1nnc(SCc2c(Cl)cccc2Cl)s1)c1ccc2ncsc2c1	-2	.	.	.	.	.	.
CCn1cc(C(=O)NCCc2ccccc2C)c(=O)c2ccc(C)nc21	.	-5	-2	-1	-24	44*	52*	RORg DNA counter=3.8*
COC(=O)c1cc(C#N)c(NCc2ccc(Cl)cc2Cl)nc1C	2	7	-1	4	-4	24*	7
C=CCn1c(=O)c(C(=O)NCCc2ccc(Cl)cc2)c(O)c2cc(OC)c(OC)cc21	-2	9	0	-1	-37	29*	4
Cc1ccc(C)c(N2CCN(c3ccc4cc(S(=O)(=O)N5CCCCC5)ccc4n3)CC2)c1	0	-2	1	7	17	12	.
O=C(c1ccc2c(=O)n(Cc3ccccc3Cl)c(=S)[nH]c2c1)N1CCOCC1	1	-4	-1	0	5	32*	27*
COc1ccc(OC)c(Nc2nc(C)nc3c2oc2ccccc23)c1	2	21	2	-3	-29	1	.
O=C(O)Cn1c(=O)c2cccn2c2ccccc21	2	11	-1	5	4	9	.
